Reference: ChEMBL document CHEMBL1156322, “Synthesis and biological evaluation of nitrogen-containing benzophenone analogues as TNF-alpha and IL-6 inhibitors with antioxidant activity” (Bioorg Med Chem Lett, 2010)
The source made the active and inactive calls. The rule behind the calls is not given here.

Assays:
[1] = test system: Radical scavenging activity; assay: Antioxidant activity assessed as DPPH free radical scavenging activity at 1 uM after 2 mins by spectrophotometry; assay type: functional
[2] = test system: Radical scavenging activity; assay: Antioxidant activity assessed as DPPH free radical scavenging activity at 1 uM after 4 mins by spectrophotometry; assay type: functional
[3] = test system: Radical scavenging activity; assay: Antioxidant activity assessed as DPPH free radical scavenging activity at 1 uM after 6 mins by spectrophotometry; assay type: functional
[4] = test system: Radical scavenging activity; assay: Antioxidant activity assessed as DPPH free radical scavenging activity at 1 uM after 8 mins by spectrophotometry; assay type: functional
[5] = test system: Radical scavenging activity; assay: Antioxidant activity assessed as DPPH free radical scavenging activity at 1 uM after 10 mins by spectrophotometry; assay type: functional
THP-1 [6] = assay: Antiinflammatory activity in LPS-stimulated human THP1 cells assessed as inhibition of TNFalpha formation at 10 uM pretreated 30 mins before LPS challenge measured after 24 hrs by ELISA; assay type: functional; design: scale not given: the % may be the effect or the level left
Summary of the method: (§1)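 PMA-differentiated human THP-1 cells in RPMI 1640 with 10% FBS, penicillin and streptomycin. Compound or vehicle (0.5% DMSO) was added for 30 min at 37 °C, then E. coli 0127:B8 LPS. Cells were incubated 24 h at 37 °C, 5% CO2. Supernatant TNF-α and IL-6 were measured by ELISA. Percent inhibition of release was calculated versus control.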

THP-1 [7] = assay: Antiinflammatory activity in LPS-stimulated human THP1 cells assessed as inhibition of IL6 formation at 10 uM pretreated 30 mins before LPS challenge measured after 24 hrs by ELISA; assay type: functional; design: scale not given: the % may be the effect or the level left; summary of the method: as §1
THP-1 [8] = assay: Antiinflammatory activity in LPS-stimulated human THP1 cells assessed as inhibition of IL6 formation at 1 uM pretreated 30 mins before LPS challenge measured after 24 hrs by ELISA; assay type: functional; design: scale not given: the % may be the effect or the level left; summary of the method: as §1
[9] = Cytotoxicity against LPS-stimulated human THP-1 cells at 10 uM after 24 hrs by CCK-8 assay; settings: THP-1, 24 h
[10] = test system: Radical scavenging activity; assay: Antioxidant activity assessed as DPPH free radical scavenging activity at 1 mM after 20 mins by spectrophotometry
THP-1 [11] = assay: Antiinflammatory activity in LPS-stimulated human THP1 cells assessed as inhibition of TNFalpha formation at 1 uM pretreated 30 mins before LPS challenge measured after 24 hrs by ELISA; assay type: functional; design: scale not given: the % may be the effect or the level left; summary of the method: as §1

| SMILES | Activity [1] | Activity [2] | Activity [3] | Activity [4] | Activity [5] | Activity (THP-1 [6]) [%] | Activity (THP-1 [7]) [%] | Activity (THP-1 [8]) [%] | Activity [9] [%] | Activity [10] | Activity (THP-1 [11]) [%] |
| --- | --- | --- | --- | --- | --- | --- | --- | --- | --- | --- | --- |
| COc1cc(OC)c(C(=O)c2ccccc2F)c(O)c1CN1CCOCC1 | 3.5% | 4.2% | 4.74% | 6.8% | 8.21% | 27 | 89 | 19 | 39 | 19.7% |  |
| COc1cc(OC)c(C(=O)c2cccc(Cl)c2)c(O)c1CN1CCN(C)CC1 | inactive | inactive | inactive | inactive | inactive | 100 | 100 | 54 | 77 | inactive |  |
| COc1cc(OC)c(C(=O)c2cccc(F)c2)c(O)c1CN1CCCC1 | 0.92% | 4.51% | 2.11% | 3.78% | 4.78% | 1 | 93 | 34 | 34 | 7.29% |  |
| COc1cc(OC)c(C(=O)c2cccc(F)c2)c(O)c1CN1CCN(C)CC1 | 9.5% | 15.8% | 18.5% | 19.4% | 22.6% | 54 | 97 | 47 | 22 | 40.4% |  |
| COc1cc(O)c(C(=O)c2ccccc2Br)c(OC)c1 | inactive | inactive | inactive | inactive | inactive | 11 | 72 | 7 | 43 | inactive |  |
| COc1cc(OC)c(C(=O)c2cccc(F)c2)c(O)c1CN1CCOCC1 | inactive | inactive | inactive | inactive | inactive | 21 | 86 | 35 | 42 | inactive |  |
| COc1cc(OC)c(C(=O)c2cccc(F)c2)c(O)c1CN1CCCCC1 | 4.2% | 5.98% | 9.25% | 11.8% | 13.7% | 0 | 87 | 30 | 27 | 24.7% |  |
| COc1cc(OC)c(C(=O)c2ccccc2F)c(O)c1CN1CCN(C)CC1 | 3.3% | 3.95% | 4% | 5.4% | 6.2% | 19 | 83 | 21 | 40 | 17.5% |  |
| COc1cc(OC)c(C(=O)c2ccccc2F)c(O)c1CN1CCCCC1 | 13.7% | 16.9% | 23% | 28.9% | 34.6% | 0 | 84 | 18 | 31 | 73.3% |  |
| COc1cc(OC)c(C(=O)c2ccccc2Br)c(O)c1CN1CCCC1 | inactive | inactive | inactive | inactive | inactive | 99 | 100 | 19 | 84 | inactive |  |
| COc1cc(OC)c(C(=O)c2cccc(Cl)c2)c(O)c1CN1CCCC1 | 0.5% | 1.6% | 1.82% | 2.1% | 2.11% | 37 | 81 | 41 | 53 | 5.13% |  |
| O=C(O)c1cc(O)c(O)c(O)c1 | 18.2% | 22.7% | 19.4% | 38.4% | 46.9% |  |  |  |  |  |  |
| COc1cc(OC)c(C(=O)c2cccc(Cl)c2)c(O)c1CN1CCCCC1 | 9.2% | 11.4% | 14.8% | 20.9% | 22.8% | 11 | 83 | 33 | 31 | 45.3% |  |
| COc1cc(OC)c(C(=O)c2ccccc2Br)c(O)c1CN1CCCCC1 | 10.8% | 14.2% | 17.7% | 25.4% | 32.5% | 78 | 98 | 22 | 61 | 64.4% |  |
| C[C@@H]1C[C@H]2[C@@H]3CCC4=CC(=O)C=C[C@]4(C)[C@@]3(F)[C@@H](O)C[C@]2(C)[C@@]1(O)C(=O)CO [DEXAMETHASONE] |  |  |  |  |  |  |  |  |  |  | 73 |
| COc1cc(O)c(C(=O)c2cccc(Cl)c2)c(OC)c1 | 3.21% | 3.9% | 4.2% | 6.52% | 7.6% | 0 | 78 | 31 | 49 | 16.4% |  |
| COc1cc(OC)c(C(=O)c2ccccc2F)c(O)c1CN1CCCC1 | 3.6% | 4.24% | 6.45% | 9.5% | 11.9% | 10 | 87 | 15 | 27 | 24.8% |  |
| COc1cc(O)c(C(=O)c2ccccc2F)c(OC)c1 | 8.2% | 12.5% | 13.6% | 16.8% | 18.9% | 47 | 71 | 11 | 53 | 32.4% |  |
| COc1cc(O)c(C(=O)c2cccc(F)c2)c(OC)c1 | inactive | inactive | inactive | inactive | inactive | 0 | 81 | 38 | 24 | inactive |  |
| COc1cc(OC)c(C(=O)c2cccc(Cl)c2)c(O)c1CN1CCOCC1 | 5.52% | 6.44% | 9.45% | 14.6% | 15.9% | 1 | 83 | 42 | 39 | 33.4% |  |
| COc1cc(OC)c(C(=O)c2ccccc2Br)c(O)c1CN1CCOCC1 | 0.8% | 1.2% | 1.9% | 2.11% | 2.95% | 65 | 97 | 19 | 66 | 6.23% |  |
| COc1cc(OC)c(C(=O)c2ccccc2Br)c(O)c1CN1CCN(C)CC1 | 3.2% | 3.95% | 4.5% | 6.8% | 7.59% | 20 | 81 | 9 | 23 | 13.5% |  |
